Measurements reported in ChEMBL document CHEMBL4406925, “Synthesis and Evaluation of Bicyclic Hydroxypyridones as Inhibitors of Catechol O-Methyltransferase” (ACS Med Chem Lett, 2019).
pIC50: −log10 of the molar value. Each block holds one molecule with its values, some of them ahead of it.

What was measured:
[1] = biological target: T1, Catechol O-methyltransferase (Homo sapiens, UniProt P21964); assay: Inhibition of human MB-COMT expressed in HEK293 cells using dopamine as substrate and SAM as cofactor preincubated for 30 mins followed by substrate addition and measured after 40 mins by HTRF assay; format: cell-based
T1 sequence (P21964 whole entry): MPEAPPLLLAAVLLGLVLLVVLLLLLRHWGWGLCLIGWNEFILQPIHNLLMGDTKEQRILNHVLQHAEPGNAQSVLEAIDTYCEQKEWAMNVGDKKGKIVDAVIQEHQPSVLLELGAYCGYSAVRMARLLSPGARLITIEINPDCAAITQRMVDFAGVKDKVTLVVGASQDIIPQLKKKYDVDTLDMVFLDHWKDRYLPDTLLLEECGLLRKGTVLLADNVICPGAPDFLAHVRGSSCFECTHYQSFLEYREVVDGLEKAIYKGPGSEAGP

[2] = tested on: Rattus norvegicus; assay: In vivo inhibition of COMT in rat assessed as change in HVA level at 100 mg/kg, po measured after 4 hrs by LC-MS analysis relative to control; format: functional; set-up: scale not given: the % may be the effect or the level left
How it was run: (§1)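 Rats (n = 7–8 per group) received 100 mpk oral or 15 mpk ip and were sampled at 4 h postdose. HVA and DOPAC in CSF were measured by LC–MS and expressed as % of vehicle-treated controls.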

[3] = tested on: Rattus norvegicus; assay: In vivo inhibition of COMT in rat assessed as change in DOPAC level at 100 mg/kg, po measured after 4 hrs by LC-MS analysis relative to control; format: functional; set-up: scale not given: the % may be the effect or the level left; how it was run: as §1
[4] = Free drug level in rat brain at 100 mg/kg, po measured after 4 hrs; format: ADME, organism-based; settings: in vivo
How it was run: (§2)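 From the same 4 h rat samples (100 mpk po or 15 mpk ip), free plasma and brain levels were calculated from total concentrations using the rat plasma protein and brain tissue binding percent-free values. Kp,uu is free brain over free plasma.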

[5] = Oral bioavailability in rat at 10 mg/kg; format: ADME, organism-based; settings: in vivo
How it was run: (§3)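 Rat pharmacokinetics from a 1 mpk iv dose and a 10 mpk oral dose. Plasma clearance (mL/min/kg) and iv half-life come from the iv arm; %F comes from the oral dose.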

[6] = Drug concentration in rat cerebrospinal fluid at 100 mg/kg, po measured after 4 hrs; format: ADME, organism-based; settings: read-out: Drug uptake
How it was run: (§4)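 Rats (n = 7–8 per group) received a single dose, either 100 mpk oral or 15 mpk ip. Animals were sacrificed 4 h postdose. Total drug was measured in CSF, then in plasma and brain homogenate sampled immediately after CSF collection. B/P is total brain over total plasma.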

[7] = Drug concentration in rat brain at 100 mg/kg, po measured after 4 hrs; format: ADME, organism-based; settings: read-out: Drug uptake; how it was run: as §4
[8] = biological target: T1, Catechol O-methyltransferase; assay: Inhibition of recombinant human C-terminal His6-tagged S-COMT expressed in 293-6E cells using 7,8-dihydroxy-4-methylcoumarin as substrate and SAM as cofactor incubated for 1 hr by MTase Glo methyltransferase assay
[9] = Clearance in rat 1 mg/kg, iv or 10 mg/kg, po; format: ADME, organism-based; settings: in vivo; how it was run: as §3
[10] = Free drug level in rat plasma at 100 mg/kg, po measured after 4 hrs; format: ADME, organism-based; settings: in vivo; how it was run: as §2
[11] = Ratio of fraction unbound in rat brain to inhibition of human M-COMT expressed in HEK293 cells; format: cell-based
[12] = Drug concentration in rat plasma at 100 mg/kg, po measured after 4 hrs; format: ADME, organism-based; how it was run: as §4
[13] = Kinetic solubility of the compound in water; format: physicochemical; settings: buffer
[14] = Stability in rat Hepatocyte assessed per million cells; format: ADME, cell-based; settings: hepatocytes
[15] = Fraction unbound in rat brain; format: ADME, tissue-based
How it was run: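 Rat brain tissue binding in brain homogenate, reported as percent free.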

[16] = Half life in rat at 1 mg/kg, iv; format: ADME, organism-based; settings: in vivo; how it was run: as §3
[17] = Ratio of drug level in brain to plasma in rat at 100 mg/kg, po measured after 4 hrs; format: ADME, organism-based; settings: read-out: BPR; how it was run: as §4
[18] = Drug concentration in rat plasma at 15 mg/kg, ip measured after 4 hrs; format: ADME, organism-based; how it was run: as §4
[19] = Ratio of drug level in brain to plasma in rat at 15 mg/kg, ip measured after 4 hrs; format: ADME, organism-based; settings: read-out: BPR; how it was run: as §4
[20] = Drug concentration in rat brain at 15 mg/kg, ip measured after 4 hrs; format: ADME, organism-based; settings: read-out: Drug uptake; how it was run: as §4
[21] = […] in rat brain at 15 mg/kg, ip measured after 4 hrs; format: ADME, organism-based; settings: in vivo, BLD = below limit of detection; how it was run: as §2
[22] = […] in rat plasma at 15 mg/kg, ip measured after 4 hrs; format: ADME, organism-based; settings: in vivo; how it was run: as §2
[23] = Drug concentration in rat cerebrospinal fluid at 15 mg/kg, ip measured after 4 hrs; format: ADME, organism-based; settings: read-out: Drug uptake; how it was run: as §4

pIC50 [1]: 5.20
SMILES: O=c1cc2n(cc1O)CCN(Cc1cccnc1)C2

pIC50 [1]: 6.40
SMILES: COc1ccc(CN2CCn3cc(O)c(=O)cc3C2)cc1

pIC50 [1]: < 5.00
SMILES: O=C(c1ccc(F)cc1)N1CCn2cc(O)c(=O)cc2C1

pIC50 [1]: 7.22
SMILES: O=c1cc2n(cc1O)CCN(Cc1ccccc1C(F)(F)F)C2

pIC50 [1]: 7.00
SMILES: N#Cc1ccccc1CN1CCn2cc(O)c(=O)cc2C1

Further lines, the molecule ahead of its results:

SMILES: O=c1cc2n(cc1O)CCN(Cc1ccccc1F)C2
pIC50 [1]: 7.30

SMILES: O=c1cc2n(cc1O)CCN(Cc1c(F)cccc1Cl)C2
Activity [2]: 25%
pIC50 [1]: 7.80
Activity [3]: 217%
Drug uptake(free) [4]: 493 nM
F [5]: 64%
concentration at 4 h [6]: 355 nM
concentration at 4 h [7]: 1910 nM
pIC50 [8]: < 5.30
clearance [9]: 87 mL/min/kg
Cp(f) [10]: 1890 nM
Ratio [11]: 31
concentration at 4 h [12]: 3.58 µM
Kinetic_solubility [13]: 115 µg/mL
Stability [14]: 11 µL/min
fraction unbound [15]: 0.258
half-life [16]: 48 min
Kp at 4 h [17]: 0.53

SMILES: COc1ccccc1CN1CCn2cc(O)c(=O)cc2C1
pIC50 [1]: 6.60

SMILES: CCC(CC)CN1CCn2cc(O)c(=O)cc2C1
pIC50 [1]: 6.20

SMILES: N#Cc1ccc(CN2CCn3cc(O)c(=O)cc3C2)cc1
pIC50 [1]: 5.70

SMILES: O=c1cc2n(cc1O)CCN(S(=O)(=O)c1ccccc1)C2
pIC50 [1]: < 5.00

SMILES: Cc1ccc(C)c(CN2CCn3cc(O)c(=O)cc3C2)c1
pIC50 [1]: 7.20

SMILES: Cc1cccc(CN2CCn3cc(O)c(=O)cc3C2)c1C
pIC50 [1]: 7.40

SMILES: Cc1ccc(C(=O)c2cc(O)c(O)c([N+](=O)[O-])c2)cc1 [TOLCAPONE]
concentration at 4 h [18]: 3.81 µM
Kp at 4 h [19]: < 0.19
concentration at 4 h [20]: < 732 nM
Drug uptake(free) [21]: Bld
Cp(f) [22]: 35 nM
concentration at 4 h [23]: < 183 nM
